In ChEMBL document CHEMBL1134485, “Diguanidino and "reversed" diamidino 2,5-diarylfurans as antimicrobial agents” (2001):
Values after ≈ are worked out from the molar mass of the structure shown.

How the values were obtained:
Aspergillus fumigatus [1] = assay: In vitro minimum fungicidal concentration required to inhibit Aspergillus fumigatus(MFC); format: functional
In short: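 Mould MFC: 100 µL aliquots from macrodilution tubes (RPMI 1640/MOPS pH 7.0, 0.5 × 10³ to 2.5 × 10³ CFU/mL conidial inoculum, 30 °C, 48-72 h, drug 100 to 0.09 µg/mL) showing complete growth inhibition plated on Sabouraud agar; MFC taken as lowest drug concentration giving three or fewer colonies.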

Aspergillus fumigatus [2] = assay: Antimicrobial activity against Aspergillus fumigatus (MIC); format: functional
Candida albicans [3] = assay: In vitro minimum fungicidal concentration against Candida albicans.; format: functional
In short: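 Yeast MFC: after broth macrodilution (RPMI 1640/MOPS pH 7.0, 0.5 × 10³ to 2.5 × 10³ CFU/mL, 35 °C, 48 h or 72 h for C. neoformans, drug 100 to 0.09 µg/mL), 100 µL from tubes with complete inhibition plated on Sabouraud agar; lowest concentration yielding three or fewer colonies recorded.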

Candida albicans [4] = assay: In vitro minimum inhibitory concentration against Candida albicans.; format: functional
Nucleic Acid [5] = test system: Nucleic Acid
Nucleic Acid [6] = test system: Nucleic Acid; remark: listed apart in the source
[7] = test system: Mycobacterium tuberculosis; assay: In vitro minimum inhibitory concentration required to inhibit Mycobacterium tuberculosis; format: functional
In short: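 M. tuberculosis H37Rv grown in BACTEC 12B medium; fluorometric broth microdilution (Microplate Alamar Blue Assay). […] MIC = lowest concentration reducing relative fluorescence units by ≥90% relative to control culture. Testing done by TAACF.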

SMILES | MFC (Aspergillus fumigatus [1]) | MIC (Aspergillus fumigatus [2]) | MFC (Candida albicans [3]) | MIC (Candida albicans [4]) | ΔTm (Nucleic Acid [5]) | ΔTm (Nucleic Acid [6]) | MIC [7]
Cc1cc(NC(=N)c2ccccn2)cc(C)c1-c1ccc(-c2c(C)cc(NC(=N)c3ccccn3)cc2C)o1 | > 100 µg/mL | 10 µg/mL (≈ 19.4 µM) | > 100 µg/mL | 10 µg/mL (≈ 19.4 µM) | 5.7 | 1.2 | –
Cc1cc(NC(=N)N)ccc1-c1ccc(-c2ccc(NC(=N)N)cc2C)o1.Cl.Cl | 33.4 µg/mL | 33.4 µg/mL | 2.08 µg/mL | 1.04 µg/mL | 17.8 | 6.9 | ≤ 1 µg/mL
